Screening results: PubChem BioAssay, several laboratories
In the library only some 4.1% were active in any assay of this set; here they are far more common.
DTT redox prof = compounds producing H2O2 with reducing agent – biochemical, NIH compound library profiling, artefact control for MLSCN library redox annotation, primary screen. activation, % at 10 µM. AID 878, 2007. DTT-dependent redox cycling H2O2, phenol red/HRP absorbance; 100% = 100 µM peroxide control, 0% = buffer. hit rate 0.03% among 200,000;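 active = activation of at least 50% relative to the plate's high and low controls in the primary single-dose screen; inactive = activation below 50%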;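 note: compound incubated with DTT at 0.8 mM final as the reducing agent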
Cl transport mod = KCC2 cotransporter modulators, thallium flux, primary screen, cell-based, HEK293 KCC2, FluoZin-2 fluorescence, MLSMR; Solute carrier family 12 member 5 (Homo sapiens), Q9H2X9; KCC2 cells, thallium flux FluoZin-2 fluorescence; B-score of Tl+ flux slope (higher = more flux/activation; lower = inhibition) at 10 µM; hit rate 2.2% among 190,000; AID 1456, 2008;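 active = thallium flux slope and its plate-corrected score both differing from the plate sample mean at a set confidence after two filtering rounds, in either direction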;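 note: slope of fluorescence scaled to starting intensity during 10 to 20 s after thallium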
Dynein cargo inh = inhibitors of GR-EGFP nuclear translocation, primary screen, dynein cargo transport inhibitor project, imaging, high-content, 3617.4 mouse cells | test concentration mostly 20 µM; stimulated with dexamethasone, 1 µM; active compounds read low | z-score, hits read low | hit rate 0.47% among 220,000 | AID 1381, 2008;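 active = plate z-score of nuclear minus cytoplasmic receptor signal below a set negative limit, without overly bright fluorescence or cell loss, cut at about -3.5 in these data, passing the limit was not always enough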;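 note: z-score of nuclear minus cytoplasmic ring GR-EGFP intensity difference per well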
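Buffer or medium: Induction medium lacking tetracycline, stripped serum | Also added: Dexamethasone agonist, 1.0 µM final, for 30 min | Timing: 48 h induction, 1 h compound, 30 min dex at 37 °C | Detection: Formaldehyde fixation, Hoechst nuclear stain, 10x automated fluorescence imaging | Measure: Nuclear versus cytoplasmic GR-EGFP signal, averaged per well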
ROMK mod = ROMK potassium channel modulators, primary screen, cell-based, thallium flux, MLSMR library; hit rate 2% among 130,000; Tet-inducible ROMK, thallium flux fluorescence; actives lie on both sides; AID 1918, 2009; B-score at 10 µM; ATP-sensitive inward rectifier potassium channel 1 (Homo sapiens), P48048;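 active = signal ratio slope over the read window, or its plate-corrected B-score, at least 3 SD from the plate mean, either direction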;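 note: B-score of the F/F0 ratio slope over 7 to 12 s after thallium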
Target sequence (P48048 whole entry, looked up): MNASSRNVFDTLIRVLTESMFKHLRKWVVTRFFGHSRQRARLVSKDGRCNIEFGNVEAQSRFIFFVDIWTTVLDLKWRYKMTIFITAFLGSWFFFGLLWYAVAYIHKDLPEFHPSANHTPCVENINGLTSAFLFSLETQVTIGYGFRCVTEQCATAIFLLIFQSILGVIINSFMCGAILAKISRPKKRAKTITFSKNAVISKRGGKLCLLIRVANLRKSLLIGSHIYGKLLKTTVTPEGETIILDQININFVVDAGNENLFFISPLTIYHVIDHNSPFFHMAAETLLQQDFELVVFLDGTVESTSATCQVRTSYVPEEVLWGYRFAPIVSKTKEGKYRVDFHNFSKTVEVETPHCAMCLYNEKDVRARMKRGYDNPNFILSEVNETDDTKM
Autophagy HCS = autophagy modulators in MEF cells, primary screen, imaging, high-content, MEF GFP-LC3 | calls only at 10 µM (by protocol) | hit rate 0.98% among 190,000 | MEF GFP-LC3 puncta imaging; test concentration mostly 10 µM;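 active = percentage of spot-positive cells more than 3 SD above its plate mean, without a fluorescence outlier flag or 80% toxicity; inconclusive = no clear call, values can overlap the other calls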;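 note: spot-positive cell cutoff set from DMSO-treated cells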
ROMK retest = ROMK channel modulator hit retest, confirmation, cell-based, thallium flux, duplicate, resupplied hits; shares compounds with ROMK mod; fluorescence ratio; active compounds read low; normalized thallium flux (F/F0 slope) at 10 µM; hit rate 54% among 3,000;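 active = Flux at 10 µM at least 3 SD below or above vehicle control mean in one or both replicates; inconclusive = no clear call, values can overlap the other calls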
The depositor's hits bear a star; i = inactive; ? = inconclusive; . = no result shown.

SMILES	DTT redox prof	Cl transport mod	Dynein cargo inh	ROMK mod	Autophagy HCS	ROMK retest
CCOC(=O)C(NC(C)=O)C(=O)Nc1ccc(C(C)(C)C)cc1 (stereo unspecified)	-1.5	0.298	-0.369	3.47*	i	0.0823
COc1ccccc1NS(=O)(=O)c1ccc(NN=C2CCCCC2)c([N+](=O)[O-])c1	0.0	-0.153	-1.17	-0.165	i	.
CN(C)C(=O)c1ccc(NC(=O)COc2ccc([N+](=O)[O-])cc2)cc1	-0.8	-0.0518	-0.246	0.659	i	.
COc1cccc(-n2c(SCc3ccccn3)nc3c(c2=O)SCC3)c1	-0.1	-1.5	0.436	1.14*	i	0.0849
COc1cc(CNCCO)cc(Br)c1OCc1ccccc1Cl	0.4	0.144	0.373	.	i	.
O=C(CN1CCN(c2ccc([N+](=O)[O-])cc2)CC1)Nc1ccccn1	-0.1	.	-0.823	-3.16*	i	0.0539*
NC(=O)c1c(NC(=O)CSc2nnc(Cc3ccccc3)n2Cc2ccco2)sc2c1CCC2	1.8	.	-0.586	-3.73*	i	0.0528*
CCN(Cc1ccncc1)Cc1nc(CC2CC2)no1	-0.7	0.634	-0.833	0.236	i	.
O=C(O)c1cccc(-c2ccc(/C=c3/sc4nc5ccccc5n4c3=O)o2)c1	.	-0.0356	1.48	.	.	0.0401*
COC(=O)/C=C1\SC(=NC(=O)c2ccc(C)cc2)NC1=O	0.6	1.09	-0.0565	-4.14*	i	0.0454*
Cc1ccc(S(=O)(=O)C(C#N)c2nc3ccccc3nc2N2CCC(C)CC2)cc1 (stereo unspecified)	-0.2	-2.79	0.513	.	i	0.068*
Cc1cccc(C(=O)N2CCC(=O)N(C(COCc3ccc(Cl)cc3)Cc3ccccc3)CC2)c1 (stereo unspecified)	0.4	-0.461	-0.584	-3.53*	i	0.0479*
NNc1nc2c(F)cccc2s1	0.4	0.0273	-0.317	.	i	.
COc1ccc(-n2cccc2C=O)cc1	0.1	1.07	-0.71	0.045	i	.
O=C1CCCC/C1=N\Nc1ccc(C2CCCCC2)cc1	.	0.828	0.173	.	.	.
Cc1snc(S(=O)(=O)/C(C#N)=N/Nc2ccc(C(F)(F)F)cc2)c1C#N	0.2	0.00758	-0.492	3.82*	i	0.102*
CCCCCN1N=C(C)CC1=O	-1.1	1.52	2.14	2.68*	i	0.0794
O=C(NCC(O)CO)c1ccc2[nH]c3ccccc3c2c1 (stereo unspecified)	1.3	-0.0632	0.148	.	i	0.0769
CS(=O)(=O)N(CCC#N)Cc1ccco1	-0.4	-0.221	-0.958	0.145	i	.
CN(C(=O)COC(=O)CCc1c[nH]c2ccccc12)C(c1ccccc1)c1ccccc1	0.6	-1.48	0.658	-9.61e-05	i	.
CNS(=O)(=O)c1ccc(C(C)(C)C)cc1	-0.5	0.886	-0.567	-0.185	i	.
COc1cc(/C=C/C(=O)CC(=O)/C=C/c2ccc(O)c(OC)c2)ccc1O	0.1	i	0.269	.	i	.
CC1CCN(c2cc(C#N)c(C#N)cc2[N+](=O)[O-])CC1	1.9	2	0.849	-0.0931	i	.
Nc1ccc2c(c1)C(=O)C(=O)c1ccccc1-2	31.1	0.559	-4.62	-5.62*	i	0.037*
CCOc1ncccc1C(=O)OCc1c(F)cccc1Cl	0.0	-2.34	1.18	-1.65	i	.
SMILES	DTT redox prof	Cl transport mod	Dynein cargo inh	ROMK mod	Autophagy HCS	ROMK retest
CCCCCCCn1c(=N)n(CC(=O)c2ccco2)c2ccccc21	-0.1	0.346	0.124	-5.29*	i	0.0534*
Cn1nc(C(C)(C)C)cc1C(=O)Sc1cccc(Br)c1	.	0.0137	-1.56	0.348	.	.
CC(C)(C)c1ccc(Cn2c(=N)n(CC(O)c3ccco3)c3ccccc32)cc1 (stereo unspecified)	-0.1	.	-0.0321	-2.73*	i	0.0508*
COc1cccc(NC(=O)Nc2ccc(C(C)(C)C)cc2)c1	-1.1	1	0.489	.	i	.
CCC(=O)NC(=S)Nc1cccc(NC(=O)c2ccc(Cl)cc2Cl)c1	-2.6	.	-0.484	.	i	.
Cc1cccc(C(=O)N2CCC(=O)N(C(COCc3cccc(Cl)c3)Cc3ccccc3)CC2)c1 (stereo unspecified)	0.4	-2.16	0.118	-3.69*	i	0.0557*
C=CCn1c(COc2ccc(Cl)cc2)nnc1SCc1ccc(C#N)cc1	6.0	-1.39	0.124	.	i	?
Cc1cccc(CN2C(=O)c3ccccc3Sc3ccc(C(=O)NCCN4CCOCC4)cc32)c1	-0.2	-1.58	-0.0988	-1.26	i	.
OC(C#CCCN1CCCCC1)(c1ccccc1)C1CCCCC1 (stereo unspecified)	.	0.523	-0.529	.	.	0.0625*
CC(C)NC(=O)CCn1c(=S)oc2ccccc21	0.3	-0.00367	1.62	0.418	i	.
O=C(Nc1ccc(Cl)c(Cl)c1)N1N=CCC1c1ccccc1 (stereo unspecified)	-0.6	-1.05	0.636	-1.42	i	.
COc1cccc(CN(C(=O)Cn2nnc(-c3ccccc3F)n2)C(C(=O)NC(C)(C)C)c2ccncc2)c1 (stereo unspecified)	0.0	.	-0.304	-1.45	i	.
CN(C)CCNC(=O)CNC(=S)N(CCCN1CCOCC1)Cc1cccs1	0.1	0.547	0.66	-8.47*	i	0.0792
COc1cc(C)c(Cl)c(C)c1S(=O)(=O)NC1CC(C)(C)NC(C)(C)C1	-3.7	-0.0719	-1.01	-2.63*	i	0.0534*
Cc1ccc(N/C=C(\C#N)S(=O)(=O)c2ccccc2)cc1	0.2	0.819	0.638	2.52*	i	0.0779
CCCCCCCCCCC(=O)Nc1cccnc1	-1.3	-0.827	0.199	.	i	.
CCCn1c(NC(=O)c2cccc(S(=O)(=O)N3CCCC3)c2)nc2ccccc21	-2.3	0.000573	-1.09	.	i	0.0832
O=S(=O)(Nc1ccc2ccccc2n1)c1ccc2c(c1)CCO2	.	-1.14	-0.123	.	.	.
